Series [1] relates to HeLa. Kind of series: Cytotoxicity against human HeLa cells after 48 hrs by MTT assay. Format: functional, cell-based. (In general: Formazan colour is commonly taken as a measure of viable cells.)
Series [2] deals with MCF7. Description: Cytotoxicity against human MCF7 cells after 48 hrs by MTT assay. The settings on record: MCF7, 48 h. The class given is functional, cell-based.
The next series concerns MDA-MB-231. Kind of series: Cytotoxicity against human MDA-MB-231 cells. The class given is functional, cell-based.
Series [3] in a line: Cytotoxicity against human EAhy926 cells after 48 hrs by MTT assay. The class given is functional, cell-based. The settings on record: EA.hy 926, 48 h.
For series [4], the system named is HeLa. Kind of series: Cytotoxicity against human HeLa cells at 100 uM after 48 hrs by MTT assay. Format: functional. Particulars: read-out: GI. Summed up:
(§1)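 MTT cytotoxicity screen against HeLa or MCF-7 cells at a single test concentration of 100 μM (screen also included 1 μM).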

Series [5] concerns the target Platelet-derived growth factor receptor beta (Homo sapiens) (UniProt P09619). Kind of series: Inhibition of human recombinant PDGFR-beta expressed in insect cells using Ulight-Poly GAT[EAY(1:1:1)]n as substrate at 1 uM after 60 mins by fluorescence assay. In short, it runs like this: (§2)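 In vitro kinase assay against FGFR1, PDGFRβ or VEGFR2 with test compound at 1 μM. Read-out is the level of phosphorylation of a tyrosine kinase-specific ligand peptide substrate.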

The subject of another series is A-431. Kind of series: Cytotoxicity against human A431 cells over expressing EGFR after 48 hrs by MTT assay. Format: functional, cell-based. Particulars: A-431, 48 h.
Series [6] has as its system HUVEC. Kind of series: Antiangiogenic activity in HUVEC assessed as suppression of tube formation after 24 hrs by hematoxylin staining analysis. The class given is functional, cell-based. The settings on record: Homo sapiens.
In series [7] the test system is MCF7. Kind of series: Cytotoxicity against human MCF7 cells at 100 uM after 48 hrs by MTT assay. The class given is functional. Particulars: MCF7, 48 h, read-out: GI. In short, it runs like this:
as §1

In series [8] the test system is HUVEC. Description: Antiangiogenic activity in HUVEC assessed as suppression of tube formation at 25 nM after 24 hrs by hematoxylin staining analysis. Format: functional. Particulars: Homo sapiens.
For series [9], the target named is Fibroblast growth factor receptor 1 (Homo sapiens) (UniProt P11362). Kind of series: Inhibition of human recombinant FGFR1 expressed in insect cells using Ulight-CAGAGAIETDKEYYTVKD as substrate at 1 uM after 60 mins by fluorescence assay. Summed up:
as §2

In series [10] the target is Vascular endothelial growth factor receptor 2 (Homo sapiens) (UniProt P35968). Description: Inhibition of human recombinant VEGFR2 expressed in insect cells using Ulight-CAGAGAIETDKEYYTVKD as substrate at 1 uM after 60 mins by fluorescence assay. Summed up:
as §2

For series [11], the system named is HUVEC. Description: Ratio of IC50 for cytotoxicity in HUVEC to EC50 for antiangiogenic activity in HUVEC. Format: functional, Homo sapiens. Summed up: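 Ratio of HUVEC cytotoxic IC50 (MTT) to antiangiogenic ED50 from the HUVEC tube-formation assay.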
Series [12] has as its system HUVEC. Description: Cytotoxicity against HUVEC after 48 hrs by MTT assay. The class given is cell-based. The settings on record: Homo sapiens. Summed up: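 MTT assay. HeLa and MCF-7 were tested at 1 and 100 μM. HUVEC cytotoxicity was measured the same way as for HeLa and MCF-7, to define non-cytotoxic doses for the tube-formation work. IC50 values taken as means of three independent experiments.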

For another series, the system named is K562. Kind of series: Cytotoxicity against human K562 cells. Format: functional, cell-based.
For series [13], the system named is HUVEC. Kind of series: Antiangiogenic activity in HUVEC assessed as suppression of tube formation at 6.25 uM after 24 hrs by hematoxylin staining analysis. Particulars: Homo sapiens. The class given is functional.
Series [14] has as its system HUVEC. Description: Cytotoxicity against HUVEC at 12.5 nM after 48 hrs by MTT assay. The class given is cell-based. Particulars: human, 0.0125 µM.
In series [15] the test system is HUVEC. Description: Angiogenic activity in HUVEC assessed as induction of tube formation at 12.5 nM after 24 hrs by hematoxylin staining analysis. The class given is functional, cell-based. Particulars: Homo sapiens.
The mark [16] stands for this setting: Homo sapiens, HeLa, 48 h, read-out: IC50.

Activity calls are given as the source filed them. The calls are words filed in the database; no cut-off is given here.

Fibroblast growth factor receptor 1 (Homo sapiens), sequence (P11362 22-822 limits assumed): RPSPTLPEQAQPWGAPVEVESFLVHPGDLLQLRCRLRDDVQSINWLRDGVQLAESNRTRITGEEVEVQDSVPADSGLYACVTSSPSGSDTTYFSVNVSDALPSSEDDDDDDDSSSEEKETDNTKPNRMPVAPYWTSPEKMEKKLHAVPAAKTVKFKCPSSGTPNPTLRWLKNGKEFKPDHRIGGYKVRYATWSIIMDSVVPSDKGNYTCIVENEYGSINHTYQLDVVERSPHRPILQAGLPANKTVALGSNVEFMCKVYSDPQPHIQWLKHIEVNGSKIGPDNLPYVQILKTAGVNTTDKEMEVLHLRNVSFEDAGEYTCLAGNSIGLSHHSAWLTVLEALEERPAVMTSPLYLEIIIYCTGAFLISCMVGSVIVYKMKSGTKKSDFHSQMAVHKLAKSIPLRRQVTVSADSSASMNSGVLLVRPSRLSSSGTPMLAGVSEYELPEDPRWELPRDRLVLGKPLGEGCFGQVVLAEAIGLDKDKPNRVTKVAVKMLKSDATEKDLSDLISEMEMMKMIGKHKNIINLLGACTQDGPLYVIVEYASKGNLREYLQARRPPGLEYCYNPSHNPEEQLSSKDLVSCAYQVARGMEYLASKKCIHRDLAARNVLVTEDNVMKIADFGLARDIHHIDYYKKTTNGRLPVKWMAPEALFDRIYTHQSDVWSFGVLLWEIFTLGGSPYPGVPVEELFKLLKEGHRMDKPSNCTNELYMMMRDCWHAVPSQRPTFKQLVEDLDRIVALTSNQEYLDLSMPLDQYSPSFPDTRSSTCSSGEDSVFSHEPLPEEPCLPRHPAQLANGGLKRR
Vascular endothelial growth factor receptor 2 (Homo sapiens), sequence (P35968 whole entry): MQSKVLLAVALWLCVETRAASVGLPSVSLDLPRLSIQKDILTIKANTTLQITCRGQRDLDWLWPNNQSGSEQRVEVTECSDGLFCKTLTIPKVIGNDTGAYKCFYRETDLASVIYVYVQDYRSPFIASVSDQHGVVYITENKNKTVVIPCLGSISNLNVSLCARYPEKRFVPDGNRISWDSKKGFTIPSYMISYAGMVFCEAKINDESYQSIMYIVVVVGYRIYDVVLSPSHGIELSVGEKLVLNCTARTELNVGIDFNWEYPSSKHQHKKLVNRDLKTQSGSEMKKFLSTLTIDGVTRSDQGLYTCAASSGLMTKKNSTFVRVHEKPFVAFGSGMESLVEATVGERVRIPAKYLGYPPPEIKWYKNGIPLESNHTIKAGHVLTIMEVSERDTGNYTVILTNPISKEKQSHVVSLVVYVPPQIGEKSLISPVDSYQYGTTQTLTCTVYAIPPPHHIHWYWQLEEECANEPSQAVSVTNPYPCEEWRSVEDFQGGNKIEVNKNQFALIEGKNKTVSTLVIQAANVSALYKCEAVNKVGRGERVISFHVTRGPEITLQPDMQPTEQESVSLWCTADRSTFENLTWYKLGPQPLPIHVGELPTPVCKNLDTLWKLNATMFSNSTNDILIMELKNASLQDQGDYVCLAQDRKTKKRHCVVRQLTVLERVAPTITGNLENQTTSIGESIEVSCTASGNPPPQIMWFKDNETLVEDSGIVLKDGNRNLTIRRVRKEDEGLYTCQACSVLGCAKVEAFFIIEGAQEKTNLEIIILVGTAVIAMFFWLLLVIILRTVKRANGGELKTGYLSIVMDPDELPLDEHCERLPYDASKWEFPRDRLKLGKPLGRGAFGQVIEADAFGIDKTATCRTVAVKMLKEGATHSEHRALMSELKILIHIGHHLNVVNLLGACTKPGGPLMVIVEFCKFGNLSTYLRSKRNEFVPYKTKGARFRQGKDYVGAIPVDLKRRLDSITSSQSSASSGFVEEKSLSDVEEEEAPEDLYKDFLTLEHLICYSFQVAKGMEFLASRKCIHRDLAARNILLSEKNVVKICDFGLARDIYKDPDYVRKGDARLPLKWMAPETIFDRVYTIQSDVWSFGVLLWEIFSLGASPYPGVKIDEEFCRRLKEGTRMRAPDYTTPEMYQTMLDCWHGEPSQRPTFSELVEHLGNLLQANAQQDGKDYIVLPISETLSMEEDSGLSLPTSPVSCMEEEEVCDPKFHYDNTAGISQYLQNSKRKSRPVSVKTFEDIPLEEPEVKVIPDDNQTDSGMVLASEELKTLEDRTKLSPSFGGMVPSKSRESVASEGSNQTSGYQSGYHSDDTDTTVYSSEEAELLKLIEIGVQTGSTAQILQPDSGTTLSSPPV
Platelet-derived growth factor receptor beta (Homo sapiens), sequence (P09619 whole entry): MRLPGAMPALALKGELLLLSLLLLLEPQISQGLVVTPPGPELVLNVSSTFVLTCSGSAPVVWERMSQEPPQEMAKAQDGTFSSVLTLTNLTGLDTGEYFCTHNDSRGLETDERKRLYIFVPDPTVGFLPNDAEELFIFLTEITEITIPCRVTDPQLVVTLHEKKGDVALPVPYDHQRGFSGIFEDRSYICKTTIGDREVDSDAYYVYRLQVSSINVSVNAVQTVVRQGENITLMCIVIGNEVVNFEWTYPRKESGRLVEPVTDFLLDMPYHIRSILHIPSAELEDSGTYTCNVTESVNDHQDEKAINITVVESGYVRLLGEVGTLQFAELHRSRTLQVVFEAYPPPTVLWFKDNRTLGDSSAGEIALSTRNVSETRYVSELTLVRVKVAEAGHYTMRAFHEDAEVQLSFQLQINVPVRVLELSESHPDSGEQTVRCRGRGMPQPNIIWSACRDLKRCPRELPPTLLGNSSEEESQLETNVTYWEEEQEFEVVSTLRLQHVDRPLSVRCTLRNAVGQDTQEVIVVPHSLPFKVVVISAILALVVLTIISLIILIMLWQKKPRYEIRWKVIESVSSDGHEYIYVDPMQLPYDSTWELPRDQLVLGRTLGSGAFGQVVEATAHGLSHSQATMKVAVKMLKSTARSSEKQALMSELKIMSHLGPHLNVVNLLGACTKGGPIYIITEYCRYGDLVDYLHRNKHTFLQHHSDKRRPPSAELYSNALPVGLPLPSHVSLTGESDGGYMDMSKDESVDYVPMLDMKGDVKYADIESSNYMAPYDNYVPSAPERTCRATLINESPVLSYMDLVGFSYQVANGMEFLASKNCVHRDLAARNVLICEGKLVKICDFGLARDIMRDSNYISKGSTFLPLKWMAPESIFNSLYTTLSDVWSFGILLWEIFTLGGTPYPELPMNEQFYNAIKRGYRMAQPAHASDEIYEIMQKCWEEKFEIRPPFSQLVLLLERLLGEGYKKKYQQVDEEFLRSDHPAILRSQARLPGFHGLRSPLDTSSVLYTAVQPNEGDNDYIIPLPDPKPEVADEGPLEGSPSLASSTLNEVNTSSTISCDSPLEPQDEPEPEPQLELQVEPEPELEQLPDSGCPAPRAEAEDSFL

For orientation: IC50 means the concentration that gives 50% inhibition. In the case of `C#CCNC(=O)Nc1cccc(CNCc2ccc(OC)cc2)c1`, the IC50 in the series with HeLa [1] (setting [16]) is 392 µM; in the series with MCF7 [2], 195 µM.

For `CNC(=O)c1cc(Oc2ccc(NC(=O)Nc3ccc(Cl)c(C(F)(F)F)c3)cc2)ccn1` [SORAFENIB], the IC50 with MDA-MB-231 was found to be 2.5 µM.

In general, inhibition refers to the percentage by which the read-out fell short of the control. What is called EC50 is the concentration giving half of the maximal effect. On to `C#CCNC(=O)Nc1cccc(CCl)c1`, for which the IC50 in the series on HeLa [1] (setting [16]) came out at 1.55 µM; in series [3], 10.5 µM; in the series on MCF7 [2] it was 1.48 µM; with A-431 it was 0.036 µM; in the series with HUVEC [12] it was 20 µM. The inhibition of growth at 100 µM is 86.9% in the series on HeLa [4] and 85.2% in the series on MCF7 [7]. Further, the inhibition entry in series [5] is “Active”. Moreover, the half-maximal effective concentration (EC50) in the series on HUVEC [6] stood at 0.26 µM. The inhibition at 0.025 µM in the series with HUVEC [8] stood at 21.2%. The inhibition result in series [9] and in [10] was “inactive” throughout. For the same compound, in the series on HUVEC [11], the Ratio worked out at 77.

For `C#CCNC(=O)Nc1cccc(CNCc2ccc(OC(F)(F)F)cc2)c1`, the IC50 with HeLa [1] (setting [16]) was 339 µM; in the series on MCF7 [2], 283 µM.

With `COc1ccc(N(C(=O)N(C)C)c2nnc(-c3ccccc3)s2)cc1OC`, in the series on K562, half-maximal inhibition (IC50) required 3 µM.

As to `COc1cccc2c1C(=O)c1c(O)c3c(c(O)c1C2=O)C[C@@](O)(C(=O)CO)C[C@@H]3O[C@H]1C[C@H](N)[C@H](O)[C@H](C)O1` [DOXORUBICIN], the concentration for half-maximal inhibition (IC50) in the series on HeLa [1] (setting [16]) was found to be 0.19 µM.

Turning to `C#CCNC(=O)Nc1cccc(COc2ccc(C(=O)OC)cc2)c1`, the IC50 with HeLa [1] (setting [16]) amounted to 12.3 µM; in series [3], 78.2 µM; with MCF7 [2], 74.9 µM; with A-431, 0.215 µM; in the series with HUVEC [12], 100 µM. For the same compound, the EC50 in the series on HUVEC [6] stood at 17.5 µM. For the same compound, the inhibition result in [9] and in [10] was “inactive” in each case. In addition, in the series on HUVEC [11], the Ratio worked out at 6. Moreover, in the series on HUVEC [13], the inhibition at 6.25 µM is 46.5%.

In the case of `C#CCNC(=O)Nc1cccc(CNCc2ccccc2)c1`, the 50% inhibitory concentration (IC50) entry in the series on HeLa [1] (hela) is “Not Active”; in series [3], 192 µM; in the series with MCF7 [2] it was 343 µM; in the series with A-431 it was 0.318 µM; with HUVEC [12], 50 µM. In the series with HUVEC [14], the Activity entry was “Non-toxic”. Moreover, the outcome in the series on HUVEC [15] was Active.

The compound `C#Cc1cccc(Nc2ncnc3cc(OCCOC)c(OCCOC)cc23)c1` [ERLOTINIB] had an IC50 in the series on A-431 of 0.055 µM.

As to `C#CCNC(=O)Nc1cccc(CNCc2ccc(C)cc2)c1`, the half-maximal inhibitory concentration (IC50) worked out at 329 µM in the series on HeLa [1] (setting [16]) and 49.9 µM in the series with MCF7 [2].

The values above are taken from ChEMBL document CHEMBL2016469, “Synthesis and evaluation of 1-(substituted)-3-prop-2-ynylureas as antiangiogenic agents” (Bioorg Med Chem Lett, 2012).
